High-throughput results (PubChem)
M4 antag: antagonists of human muscarinic M4 receptor (CHRM4); P08173; actives 0.73% (n = 360,000); CHO-hM4 cells, ACh EC80, Fluo-8 calcium fluorescence; inhibition, % at 3 µM;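 active = inhibition above its plate's cutoff, the mean inhibition of sample wells plus 3 SD, cut at about 27% in these data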;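 also: 0% = acetylcholine EC80 with DMSO and 100% = DMSO without agonist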
Target sequence (P08173 whole entry, looked up): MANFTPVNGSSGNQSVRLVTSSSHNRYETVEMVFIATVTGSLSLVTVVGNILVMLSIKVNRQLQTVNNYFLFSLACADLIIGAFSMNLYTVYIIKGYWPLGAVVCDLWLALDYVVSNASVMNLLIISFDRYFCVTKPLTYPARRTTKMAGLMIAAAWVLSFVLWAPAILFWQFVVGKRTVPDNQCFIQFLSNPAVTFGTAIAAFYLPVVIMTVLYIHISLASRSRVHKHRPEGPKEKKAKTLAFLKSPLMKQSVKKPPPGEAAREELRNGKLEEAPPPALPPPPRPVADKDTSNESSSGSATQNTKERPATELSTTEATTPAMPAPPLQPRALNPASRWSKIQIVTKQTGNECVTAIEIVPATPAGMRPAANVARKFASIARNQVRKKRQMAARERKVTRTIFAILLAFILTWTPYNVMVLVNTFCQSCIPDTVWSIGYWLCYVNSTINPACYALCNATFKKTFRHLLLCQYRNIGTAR
CHRM5 PAM: potentiates acetylcholine response at human M5 receptor; P08912; CHO-K1 hM5, Fluo-8 calcium, ACh EC20 PAM; 0% = ACh EC20, 100% = ACh EC100; activation, % at 3 µM; actives 0.3% (n = 360,000);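 active = activation above the run cutoff, the mean activation of all test compounds plus 3 SD, cut at about 18% in these data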
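Replicates: One well per compound, no replicates | System: Human M5 receptor in CHO-K1 cells | Benchmarks: Low control EC20 acetylcholine (0%), high control EC100 acetylcholine (100%) | Probe or stimulus: Acetylcholine, EC20 level | Times: Fluo-8 loading 80 min at 37 °C plus 30 min room temperature | Signal: Intracellular calcium via Fluo-8 fluorescence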
CHRM5 agonist: agonists of human muscarinic M5 receptor (CHRM5); actives 0.19% (n = 360,000); activation, % at 3 µM; AID 624037; CHO-K1 hM5 cells, Fluo-8 calcium fluorescence; 0% DMSO wells, 100% maximal acetylcholine response;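 active = activation above the run's mean over test compounds plus 3 SD, cut at about 23% in these data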;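 also: signal is peak over basal fluorescence ratio across the kinetic read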
M4 ag: CHRM4 agonism in calcium assay; P08173; activation, % at 3 µM; AID 624127; actives 0.14% (n = 360,000); CHO-K1 hM4/Gqi5, Fluo-8 calcium fluorescence; vehicle 0%, full acetylcholine response 100%;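 active = activation above the run mean over all test wells plus 3 SD, cut at about 32% in these data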;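 also: peak over basal fluorescence ratio per well then scaled between controls; 0% = DMSO wells and 100% = acetylcholine at EC100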
M5 antag: antagonists of human muscarinic M5 receptor (CHRM5). CHO-hM5 cells, Fluo-8 calcium fluorescence, ACh EC80. inhibition, % at 3 µM. actives 0.59% (n = 360,000). AID 624040;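 active = inhibition above a per-plate cutoff, the mean of that plate's test compounds plus 3 SD, cut at about 27% in these data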;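 also: 0% = acetylcholine EC80 with DMSO and 100% = DMSO without agonist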
CHRM4 PAM: positive allosteric modulators of human muscarinic M4 receptor; P08173; CHO-K1 hM4/Gqi5, Fluo-8 calcium fluorescence, ACh EC20; 0% = ACh EC20, 100% = maximal ACh; activation, % at 3 µM; actives 0.4% (n = 360,000); AID 624126;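 active = activation above its plate's cutoff, the mean activation of sample wells plus 3 SD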
An asterisk follows results filed as active. An excerpt weighted towards active compounds, which were near 1.8% of everything screened.

Results for Cc1ccc(C(=O)Nc2c(C)cc(C)c3cccnc23)cc1 ?
M4 antag: -10; CHRM5 PAM: 2; CHRM5 agonist: -1; M4 ag: 2; M5 antag: 9; CHRM4 PAM: 14*

How did c1ccc(SCc2cn(C[C@H]3CC[C@@H]([C@@H]4CC[C@H](Cn5cc(CSc6ccccc6)nn5)O4)O3)nn2)cc1 do in these assays?
M4 antag: 16; CHRM5 PAM: -28; CHRM5 agonist: 5; M4 ag: 19; M5 antag: 15; CHRM4 PAM: -14

Results for CCN(Cc1ccncc1)C(=O)C(CO)c1ccccc1 (stereo unspecified) ?
M4 antag: 89*; CHRM5 PAM: -19; CHRM5 agonist: -1; M4 ag: 0; M5 antag: 87*; CHRM4 PAM: -16

How did CCOC(=O)C1CCCN(C2CCN(Cc3nc(-c4ccccc4)no3)CC2)C1 (stereo unspecified) do in these assays?
M4 antag: 14; CHRM5 PAM: -18; CHRM5 agonist: -10; M4 ag: 1; M5 antag: 45*; CHRM4 PAM: -12

Results for Cc1cc(NS(=O)(=O)c2ccc(NC(=O)Nc3cccc(C(F)(F)F)c3)cc2)no1 ?
M4 antag: 6; CHRM5 PAM: -5; CHRM5 agonist: 0; M4 ag: 0; M5 antag: 23; CHRM4 PAM: -3

What do the screens show for `O=C1CN(C(=O)c2c(F)cccc2F)C(c2ccc(F)cc2)c2cc(F)ccc2N1` (stereo unspecified)?
M4 antag: -14; CHRM5 PAM: -1; CHRM5 agonist: 2; M4 ag: 7; M5 antag: -1; CHRM4 PAM: 2

How did COc1ccc(CN(C)C(=O)CCNS(=O)(=O)c2ccccc2)c(OC)c1 do in these assays?
M4 antag: -8; CHRM5 PAM: -9; CHRM5 agonist: 2; M4 ag: 3; M5 antag: 14; CHRM4 PAM: 1

Results for CCOc1ccc(C2C(C#N)=C(N)SC(N)=C2C#N)cc1OCC ?
M4 antag: 5; CHRM5 PAM: -3; CHRM5 agonist: 5; M4 ag: 6; M5 antag: 4; CHRM4 PAM: 1

What do the screens show for `CCN(CC(=O)NCc1cccs1)C(=O)/C=C/c1cc(Br)ccc1OC(F)F`?
M4 antag: -21; CHRM5 PAM: -1; CHRM5 agonist: -4; M4 ag: 4; M5 antag: 8; CHRM4 PAM: 15

Results for COc1ccc(NC(=O)C2(c3ccccc3)CCCC2)cc1 ?
M4 antag: 3; CHRM5 PAM: -8; CHRM5 agonist: -7; M4 ag: -1; M5 antag: 0; CHRM4 PAM: -4

What do the screens show for `O=C(Nc1ccc(S(=O)(=O)N2CCCC2)cc1)c1ccc(CN2CCc3ccccc3C2)cc1`?
M4 antag: 32*; CHRM5 PAM: -13; CHRM5 agonist: 2; M4 ag: 14; M5 antag: 18; CHRM4 PAM: -15

What do the screens show for `CCN(CC)c1ccc(/C=C2\C(=O)c3ccc(C(=O)O)cc3C2=O)cc1`?
M4 antag: 32*; CHRM5 PAM: -21; CHRM5 agonist: 32*; M4 ag: 20; M5 antag: 25; CHRM4 PAM: -11

Results for COc1cc2c(cc1OC)C(=O)N1[C@H]3c4ccccc4OC[C@@H]3[C@H](c3ccccc3)[C@]1(C)C(=O)N2 ?
M4 antag: -4; CHRM5 PAM: -2; CHRM5 agonist: 2; M4 ag: 3; M5 antag: 11; CHRM4 PAM: 8

How did Cc1cc(=O)n2nc(N3CCCC(C(=O)NCCCN4CCc5ccccc5C4)C3)sc2n1 (stereo unspecified) do in these assays?
M4 antag: 28*; CHRM5 PAM: -8; CHRM5 agonist: -7; M4 ag: -2; M5 antag: 12; CHRM4 PAM: -11

Results for CCC(CC)c1nnc(NC(=O)c2cccnc2SC)s1 ?
M4 antag: 0; CHRM5 PAM: 8; CHRM5 agonist: 1; M4 ag: -1; M5 antag: 7; CHRM4 PAM: 12

What do the screens show for `Cc1[nH]c2ccccc2c1CC#N`?
M4 antag: -4; CHRM5 PAM: 3; CHRM5 agonist: -2; M4 ag: 1; M5 antag: 6; CHRM4 PAM: 0
